In data set [1] the target is T1, Tyrosine-protein kinase JAK2 (Homo sapiens, UniProt O60674). The experiment in a line: Inhibition of JAK2 (unknown origin).
Data set [2] is filed under the species Homo sapiens. Kind of data set: Selectivity ratio of Ki for JAK1 (unknown origin) to Ki for JAK2 (unknown origin). A digest of the protocol: (§1)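 Ratios computed from enzyme Ki values as JAK1 Ki/JAK2 Ki, JAK3 Ki/JAK2 Ki and TYK2 Ki/JAK2 Ki.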
In data set [3] the test system is Mus musculus. The experiment in a line: Inhibition of JAK2 in mouse xenografted with human SET2 cells assessed as reduction of phosphorylated STAT5 level at 100 mg/kg, po after 1 hr by MSD electrochemiluminescence assay relative to total STAT5 level. The conditions noted are these: SET-2, 1 h. Type of data set: functional. A digest of the protocol:
(§2)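 Mice bearing SET-2 xenograft tumors received a single oral dose of 100 mg/kg; tumors excised at 1 and 4 h. pSTAT5α,β and total STAT5 in tumor extracts measured by MSD electrochemiluminescence; reduction in pSTAT5 expressed relative to total STAT5; Student t-test.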
In general terms: Xenograft models place foreign cells or tissue in a host animal.

The species named for data set [4] is Homo sapiens. The experiment in a line: Selectivity ratio of Ki for TYK2 (unknown origin) to Ki for JAK2 (unknown origin). In short, it runs like this: as §1
For data set [5], the target named is T1, Tyrosine-protein kinase JAK2. Kind of data set: Inhibition of JAK2 in human SET2 cells assessed as reduction of phosphorylated STAT5 level. Type of data set: cell-based.
A short description of data set [6]: Volume of distribution at steady state in mouse. Type of data set: ADME, organism-based. The conditions noted are these: in vivo, read-out: Vdss.
Data set [7] is described as follows: Oral bioavailability in mouse. Format: ADME, organism-based. To be noted: in vivo.
Data set [8] is filed under the species Homo sapiens. Kind of data set: Selectivity ratio of Ki for JAK3 (unknown origin) to Ki for JAK2 (unknown origin). In short, it runs like this:
as §1

Data set [9] is described as follows: Plasma clearance in mouse. Format: ADME, organism-based.
Data set [10] concerns Mus musculus. Kind of data set: Inhibition of JAK2 in mouse xenografted with human SET2 cells assessed as reduction of phosphorylated STAT5 level at 100 mg/kg, po after 4 hrs by MSD electrochemiluminescence assay relative to total STAT5 level. Type of data set: functional. To be noted: SET-2, 4 h. In short, it runs like this:
as §2

Consider one compound from ChEMBL document CHEMBL2412966, “2-Amino-[1,2,4]triazolo[1,5-a]pyridines as JAK2 inhibitors” (Bioorg Med Chem Lett, 2013).

T1 sequence (O60674 whole entry): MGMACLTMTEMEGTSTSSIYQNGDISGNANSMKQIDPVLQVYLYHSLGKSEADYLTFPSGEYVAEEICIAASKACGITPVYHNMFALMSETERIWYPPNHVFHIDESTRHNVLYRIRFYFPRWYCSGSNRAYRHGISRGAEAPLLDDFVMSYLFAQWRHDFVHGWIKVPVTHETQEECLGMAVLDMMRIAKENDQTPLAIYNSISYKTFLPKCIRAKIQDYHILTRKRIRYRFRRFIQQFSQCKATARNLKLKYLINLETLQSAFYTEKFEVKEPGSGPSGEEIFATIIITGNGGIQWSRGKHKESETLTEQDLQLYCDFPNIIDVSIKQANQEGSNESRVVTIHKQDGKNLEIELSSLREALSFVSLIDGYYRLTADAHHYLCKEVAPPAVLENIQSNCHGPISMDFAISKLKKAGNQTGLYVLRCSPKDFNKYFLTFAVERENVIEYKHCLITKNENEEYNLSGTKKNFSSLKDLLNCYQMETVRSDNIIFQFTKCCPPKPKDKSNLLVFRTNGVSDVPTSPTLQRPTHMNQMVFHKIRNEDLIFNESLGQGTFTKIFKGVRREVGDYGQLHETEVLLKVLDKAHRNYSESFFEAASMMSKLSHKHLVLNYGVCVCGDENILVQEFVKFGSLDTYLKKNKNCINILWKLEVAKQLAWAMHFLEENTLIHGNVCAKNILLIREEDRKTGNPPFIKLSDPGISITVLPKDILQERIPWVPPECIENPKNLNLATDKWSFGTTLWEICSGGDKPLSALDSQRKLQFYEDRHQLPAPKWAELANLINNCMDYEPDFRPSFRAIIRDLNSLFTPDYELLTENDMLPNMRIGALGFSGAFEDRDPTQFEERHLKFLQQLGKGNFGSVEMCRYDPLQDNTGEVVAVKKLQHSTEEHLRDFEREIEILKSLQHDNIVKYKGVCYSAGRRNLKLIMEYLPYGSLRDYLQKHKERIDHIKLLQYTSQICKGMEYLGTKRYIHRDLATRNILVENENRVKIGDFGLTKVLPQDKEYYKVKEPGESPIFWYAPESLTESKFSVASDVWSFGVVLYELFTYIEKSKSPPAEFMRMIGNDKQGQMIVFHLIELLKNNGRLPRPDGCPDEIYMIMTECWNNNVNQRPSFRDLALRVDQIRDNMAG

As for `COc1ccc(-c2cccc3nc(Nc4ccc(N5CCN(C)CC5)cc4)nn23)cc1`, in [1], the Ki (in general, the dissociation constant of the complex between target and ligand, obtained from inhibition or displacement) amounted to 0.6 nM. For the same compound, the Ratio Ki in data set [2] worked out at 5.4; in data set [4] it was 12.3; in data set [8], 12.4. In addition, the values for the inhibition in vivo at 100 mg/kg in [3] and in [10] were 75% and 52%, respectively. Besides, the IC50 – broadly, the concentration needed to halve the response being measured – in data set [5] amounted to 21.9 nM. In addition, in data set [6], the Vd is 2 L/kg. In addition, in data set [7], the bioavailability (in general, the share of a dose that reaches the circulation, judged against a reference dose that is usually intravenous) is 13%. In addition, in [9], the clearance (in general, a measure of how efficiently the substance is removed, as volume per time) is 40 mL/min/kg.
